Calls of active or inactive are those of the source. The calls are words filed in the database; no cut-off is given here.
Columns and labels:
[1] = test system: A2780; test: Potency index, ratio of cisplatin IC50 to compound IC50 for antiproliferative activity in human A2780 cells assessed as reduction in cell viability incubated for 72 hrs by MTT assay; type: functional
In short: (§1)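 Cells seeded in 96-well plates overnight, exposed 72 h to increasing concentrations. MTT (5 mg/ml) added for 15 min, formazan dissolved in DMSO, absorbance read at 544 nm with 690 nm background subtracted. IC50 is the concentration reducing signal by 50%. Three independent experiments in triplicate. CisR sublines made by weekly intermittent cisplatin exposure for 24–30 weeks.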

[2] = test system: A2780; test: Antiproliferative activity against human A2780 cells assessed as reduction in cell viability incubated for 48 hrs by MTT assay; type: functional, cell-based; conditions: A2780, 48 h
In short: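 Cells seeded overnight in 96-well plates, then exposed to increasing concentrations (compound dissolved in DMSO, diluted in medium) for the stated time. MTT (5 mg/ml in PBS) added for 15 min, formazan dissolved in DMSO, absorbance read at 544 nm minus 690 nm background. IC50 = concentration giving 50% signal decrease. At least three independent experiments in triplicate.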

[3] = test system: A2780; test: Cell cycle arrest in human A2780 cells assessed as accumulation at G1 phase at 5 uM incubated for 24 hrs by propidium iodide staining based flow cytometry (reference value: 61.8%); type: functional
In short: (§2)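 After 24 h exposure, cells washed in ice-cold PBS. About 2 million cells fixed in cold 70% ethanol at −20 °C for at least 24 h. Stained with 0.1% Triton X-100, 200 µg/ml RNase A and 20 µg/ml propidium iodide in PBS, 15 min at 37 °C in the dark. DNA content read by flow cytometry with doublet discrimination. Medium as untreated control, paclitaxel as G2/M control. Three independent experiments.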

[4] = test system: A2780cisR; test: Cell cycle arrest in human A2780cisR cells assessed as accumulation at G1 phase at 1 uM incubated for 24 hrs by propidium iodide staining based flow cytometry (reference value: 68.7%); type: functional; in short: as §2
[5] = test system: J82; test: Cell cycle arrest in human J82 cells assessed as accumulation at G1 phase at 10 uM incubated for 24 hrs by propidium iodide staining based flow cytometry (reference value: 69.6%); type: functional; in short: as §2
[6] = test system: J82; test: Cell cycle arrest in cisplatin resistant human J82 cells assessed as accumulation at G1 phase at 10 uM incubated for 24 hrs by propidium iodide staining based flow cytometry (reference value: 78.1%); type: functional; in short: as §2
[7] = test system: A2780; test: Induction of apoptosis in human A2780 cells assessed as accumulation in subG1 phase incubated for 24 hrs by propidium iodide staining based flow cytometry; type: functional, cell-based
In short: (§3)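 Cells plated in 24-well plates (about 100,000/well) for one day, then treated 24 h. Where used, caspase inhibitor Q-VD-OPh (20 µM) was added 1 h before. Cells lysed in hypotonic buffer (0.1% sodium citrate, 0.1% Triton X-100, 100 µg/ml propidium iodide) overnight at 4 °C in the dark. Sub-G1 fraction read by flow cytometry. Medium control, cisplatin positive control.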

[8] = test system: J82; test: Induction of apoptosis in cisplatin resistant human J82 cells assessed as accumulation in subG1 phase at 5 uM incubated for 24 hrs by propidium iodide staining based flow cytometry relative to control; type: functional; in short: as §3
[9] = test system: A2780; test: Induction of apoptosis in human A2780 cells assessed as depolarization of mitochondrial membrane potential incubated for 1 hr by TMRE staining based flow cytometry; type: functional, cell-based
In short: (§4)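 Cells seeded overnight; complete medium swapped for FBS-free medium just before treatment to avoid TMRE ester cleavage. Exposure to PXA for 1 h, 2 h or 24 h. TMRE staining 20 min, cells collected by trypsinisation, ΔΨm read by flow cytometry. Medium served as negative control, 20 µM CCCP as positive control. Mean ± SEM reported.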

[10] = test system: A2780; test: Induction of apoptosis in human A2780 cells assessed as depolarization of mitochondrial membrane potential incubated for 2 hrs by TMRE staining based flow cytometry; type: functional, cell-based; in short: as §4
[11] = test system: J82; test: Induction of apoptosis in human J82 cells assessed as depolarization of mitochondrial membrane potential incubated for 2 hrs by TMRE staining based flow cytometry; type: functional, cell-based; in short: as §4
[12] = test system: J82; test: Induction of apoptosis in cisplatin resistant human J82 cells assessed as depolarization of mitochondrial membrane potential incubated for 1 hr by TMRE staining based flow cytometry; type: functional, cell-based
In short: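 Cells seeded overnight; medium switched to FBS-free just before treatment to avoid TMRE ester cleavage. Exposure 1 h, 2 h or 24 h, then TMRE staining for 20 min. Cells trypsinized, centrifuged at 4 °C and read by flow cytometry. Medium as negative control, 20 µM CCCP as positive control. […]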

[13] = test system: A2780cisR; test: Induction of apoptosis in human A2780cisR cells assessed as increase in intracellular calcium level at 10 to 30 uM incubated for 30 mins in presence of 1 mM extracellular calcium by fluorimetry; type: functional, cell-based
In short: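 Cells seeded in 96-well plates overnight, washed twice with Krebs-HEPES buffer, loaded 1 h at 37 °C in the dark with Oregon Green BAPTA-1 AM (final 3 µM) and Pluronic F-127. Buffer replaced, PXA added, fluorescence at 544 nm recorded for 30 min, with or without 1 mM extracellular Ca2+. Three experiments, mean ± SEM.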

[14] = test system: J82; test: Induction of apoptosis in cisplatin resistant human J82 cells assessed as increase in activation of caspase 3/7 at 30 uM incubated for 24 hrs by hoechst 33342 staining based fluorescence microscopy (reference value: 0.5%); type: functional
[15] = test system: A2780cisR; test: Effect on ROS generation in human A2780cisR cells at 316 nM incubated for 18 hrs by H2DCFDA staining based flow cytometry; type: functional, cell-based
In short: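 Cells plated in 24-well plates (about 150,000/well) overnight, then exposed 18 h. Washed and moved to phenol red-free, serum-free RPMI-1640, then loaded with 10 µM H2DCF-DA for 30 min at 37 °C in the dark. One aliquot read directly, the other after 250 µM H2O2 for 1 h at 37 °C. DCF fluorescence read by flow cytometry. Three independent experiments.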

[16] = test system: J82; test: Ratio of IC50 for antiproliferative activity in human J82 cells to cisplatin-resistant human J82 cells assessed as reduction of cell viability incubated for 72 hrs by MTT assay; type: functional; in short: as §1
[17] = test system: J82; test: Induction of apoptosis in cisplatin-resistant human J82 cells assessed as nuclear condensation by measuring reduced size and increased intensity of nuclei at 30 uM incubated for 24 hrs by hoechst 33342 staining based fluorescence microscopy; type: functional, cell-based

CC(=O)OC[C@]12Oc3c(-c4ccc(O)c5c4O[C@@]4(COC(C)=O)C(=C(O)C[C@@H](C)[C@H]4OC(C)=O)C5=O)ccc(O)c3C(=O)C1=C(O)C[C@@H](C)[C@H]2OC(C)=O [PHOMOXANTHONE A]
Ratio IC50 [1]: 7 | IC50 ([2]; read-out: IC50): 1.18 µM | IC50 ([2]; read-out: pIC50 (converted)): 1.17 µM | Activity [3]: 75.9% | Activity [4]: 72.7% | Activity [5]: 70.9% | Activity [6]: 81.2% | Activity [7]: Dose-dependent effect | Activity [8]: 35% | Activity [9]: Dose-dependent effect | IC50 ([9]; A2780, 1 h): 1.01 µM | Activity [10]: Dose-dependent effect | IC50 ([10]; A2780, 2 h): 0.75 µM | Activity [11]: Dose-dependent effect | IC50 ([11]; J82, 2 h): 3.34 µM | Activity [12]: Dose-dependent effect | IC50 ([12]; J82, 1 h): 3.12 µM | Activity [13]: Active | Activity [14]: 90% | Activity [15]: inactive | Ratio IC50 [16]: 1.6 | Activity [17]: Active
